Reference: ChEMBL document CHEMBL1140956, “Syntheses of 4-(indole-3-yl)quinazolines: a new class of epidermal growth factor receptor tyrosine kinase inhibitors” (Eur J Med Chem, 2008)

What was measured:
[1] = biological target: Epidermal growth factor receptor (Homo sapiens, UniProt P00533); assay: Inhibition of human EGFR tyrosine kinase activity
[2] = system: TK-10; assay: Growth inhibition of human TK10 cells after 72 hrs by SRB assay; assay type: functional; details: TK-10, 48 h, in the assay text read “48 hrs” for “72 hrs”
Method in brief: (§1)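 NCI 60-cell-line screen. Cells were grown in RPMI 1640 with 5% fetal bovine serum, plated at 5000–40 000 cells/well by doubling time, and held 24 h at 37 °C, 5% CO2. Time-zero plates were TCA-fixed when the DMSO-solubilized drug was added at five concentrations (10-fold or ½-log dilutions). After 48 h, cells were fixed with cold TCA and stained with 0.4% SRB in 1% acetic acid. Bound dye was dissolved in 10 mM trizma base and read at 515 nm. Percentage growth was calculated relative to time-zero and control.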

[3] = system: HOP-92; assay: Growth inhibition of human HOP92 cells after 72 hrs by SRB assay; assay type: functional; details: HOP-92, 48 h, in the assay text read “48 hrs” for “72 hrs”; method in brief: as §1
[4] = system: A498; assay: Growth inhibition of human A498 cells after 72 hrs by SRB assay; assay type: functional; details: A498, 48 h, in the assay text read “48 hrs” for “72 hrs”; method in brief: as §1
[5] = system: HT-29; assay: Growth inhibition of human HT29 cells after 72 hrs by SRB assay; assay type: functional; details: HT-29, 48 h, in the assay text read “48 hrs” for “72 hrs”; method in brief: as §1
[6] = system: SNB-75; assay: Growth inhibition of human SNB75 cells after 72 hrs by SRB assay; assay type: functional; details: SNB-75, 48 h, in the assay text read “48 hrs” for “72 hrs”; method in brief: as §1
[7] = system: IGROV-1; assay: Growth inhibition of human IGROV1 cells after 72 hrs by SRB assay; assay type: functional; details: IGROV-1, 48 h, in the assay text read “48 hrs” for “72 hrs”; method in brief: as §1
[8] = system: EKVX; assay: Growth inhibition of human EKVX cells after 72 hrs by SRB assay; assay type: functional; details: 48 h, in the assay text read “48 hrs” for “72 hrs”; method in brief: as §1
[9] = system: PC-3; assay: Growth inhibition of human PC3 cells after 72 hrs by SRB assay; assay type: functional; details: PC-3, 48 h, in the assay text read “48 hrs” for “72 hrs”; method in brief: as §1
[10] = system: ACHN; assay: Growth inhibition of human ACHN cells after 72 hrs by SRB assay; assay type: functional; details: 48 h, in the assay text read “48 hrs” for “72 hrs”; method in brief: as §1
[11] = system: SK-OV-3; assay: Growth inhibition of human SKOV3 cells after 72 hrs by SRB assay; assay type: functional; details: SK-OV-3, 48 h, in the assay text read “48 hrs” for “72 hrs”; method in brief: as §1
[12] = biological target: Receptor tyrosine-protein kinase erbB-2 (Homo sapiens) (UniProt P04626); assay: Inhibition of human HER2 tyrosine kinase activity at 100 nM
[13] = system: NCI-H322M; assay: Growth inhibition of human NCI-H322M cells after 72 hrs by SRB assay; assay type: functional; details: 48 h, in the assay text read “48 hrs” for “72 hrs”; method in brief: as §1

Epidermal growth factor receptor, sequence (P00533 whole entry): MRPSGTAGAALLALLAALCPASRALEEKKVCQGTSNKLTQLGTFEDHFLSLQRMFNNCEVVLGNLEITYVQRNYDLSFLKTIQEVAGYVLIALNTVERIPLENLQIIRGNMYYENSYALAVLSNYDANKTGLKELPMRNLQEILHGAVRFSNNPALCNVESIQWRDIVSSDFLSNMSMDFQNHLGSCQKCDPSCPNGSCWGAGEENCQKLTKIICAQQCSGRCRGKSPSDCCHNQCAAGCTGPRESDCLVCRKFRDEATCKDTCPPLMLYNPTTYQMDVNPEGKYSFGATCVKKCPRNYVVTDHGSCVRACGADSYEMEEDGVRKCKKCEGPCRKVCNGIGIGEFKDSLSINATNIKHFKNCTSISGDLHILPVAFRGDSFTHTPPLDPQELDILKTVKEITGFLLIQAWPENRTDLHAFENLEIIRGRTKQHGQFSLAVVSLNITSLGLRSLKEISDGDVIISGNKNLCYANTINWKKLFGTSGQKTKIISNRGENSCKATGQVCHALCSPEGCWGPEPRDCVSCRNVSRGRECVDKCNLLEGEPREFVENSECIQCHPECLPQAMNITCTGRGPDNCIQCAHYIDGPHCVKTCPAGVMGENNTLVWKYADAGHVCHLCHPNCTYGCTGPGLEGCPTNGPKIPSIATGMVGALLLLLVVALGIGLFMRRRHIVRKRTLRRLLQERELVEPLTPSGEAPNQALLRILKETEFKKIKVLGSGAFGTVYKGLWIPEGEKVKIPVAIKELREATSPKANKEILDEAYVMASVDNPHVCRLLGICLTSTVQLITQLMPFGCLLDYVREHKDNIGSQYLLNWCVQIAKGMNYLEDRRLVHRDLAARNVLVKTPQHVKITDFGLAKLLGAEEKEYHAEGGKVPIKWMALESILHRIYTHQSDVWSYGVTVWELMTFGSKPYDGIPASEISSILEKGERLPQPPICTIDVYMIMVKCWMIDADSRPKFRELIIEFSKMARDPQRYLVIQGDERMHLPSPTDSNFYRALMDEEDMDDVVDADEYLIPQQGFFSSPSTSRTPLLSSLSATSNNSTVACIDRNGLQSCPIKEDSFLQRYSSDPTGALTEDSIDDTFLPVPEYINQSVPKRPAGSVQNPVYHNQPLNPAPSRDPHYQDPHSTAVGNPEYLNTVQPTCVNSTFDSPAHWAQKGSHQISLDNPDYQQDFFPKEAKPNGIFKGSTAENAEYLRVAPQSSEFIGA
Receptor tyrosine-protein kinase erbB-2 (Homo sapiens), sequence (P04626 whole entry): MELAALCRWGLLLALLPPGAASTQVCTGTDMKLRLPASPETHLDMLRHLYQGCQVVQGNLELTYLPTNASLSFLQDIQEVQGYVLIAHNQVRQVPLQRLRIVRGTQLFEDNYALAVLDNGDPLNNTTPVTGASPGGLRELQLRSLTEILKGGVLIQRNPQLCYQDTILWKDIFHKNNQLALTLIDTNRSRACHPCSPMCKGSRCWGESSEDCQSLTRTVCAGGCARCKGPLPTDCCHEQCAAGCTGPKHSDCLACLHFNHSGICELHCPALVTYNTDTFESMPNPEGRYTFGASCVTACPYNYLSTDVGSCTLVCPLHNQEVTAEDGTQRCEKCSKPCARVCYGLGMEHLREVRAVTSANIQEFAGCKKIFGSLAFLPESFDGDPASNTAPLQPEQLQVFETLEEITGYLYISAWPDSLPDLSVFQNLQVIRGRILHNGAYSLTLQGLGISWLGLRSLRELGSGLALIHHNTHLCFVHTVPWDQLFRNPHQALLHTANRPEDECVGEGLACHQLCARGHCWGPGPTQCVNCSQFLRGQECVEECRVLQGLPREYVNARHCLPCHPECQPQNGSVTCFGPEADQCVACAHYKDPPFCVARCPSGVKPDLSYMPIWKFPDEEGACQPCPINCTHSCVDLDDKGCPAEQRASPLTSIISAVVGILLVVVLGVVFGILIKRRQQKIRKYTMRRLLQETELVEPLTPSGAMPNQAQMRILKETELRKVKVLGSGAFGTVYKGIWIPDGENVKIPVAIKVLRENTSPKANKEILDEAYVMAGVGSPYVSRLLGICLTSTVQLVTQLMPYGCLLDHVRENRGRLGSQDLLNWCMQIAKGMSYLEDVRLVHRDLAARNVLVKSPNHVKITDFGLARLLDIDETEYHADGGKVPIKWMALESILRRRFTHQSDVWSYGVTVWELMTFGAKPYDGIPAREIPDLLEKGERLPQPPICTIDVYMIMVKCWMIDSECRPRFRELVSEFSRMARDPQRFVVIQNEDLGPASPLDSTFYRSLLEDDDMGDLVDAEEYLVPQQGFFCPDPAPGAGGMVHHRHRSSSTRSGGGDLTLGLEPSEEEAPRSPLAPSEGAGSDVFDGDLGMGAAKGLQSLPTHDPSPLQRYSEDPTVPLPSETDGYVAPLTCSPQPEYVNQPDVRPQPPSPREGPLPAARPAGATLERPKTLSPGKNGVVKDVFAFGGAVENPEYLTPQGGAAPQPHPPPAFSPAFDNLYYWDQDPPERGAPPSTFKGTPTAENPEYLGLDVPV

SMILES | IC50 [1] [nM] | GI50 [2] [nM] | GI50 [3] [nM] | GI50 [4] [nM] | GI50 [5] [nM] | GI50 [6] [nM] | GI50 [7] [nM] | GI50 [8] [nM] | GI50 [9] [nM] | GI50 [10] [nM] | GI50 [11] [nM] | inhibition [12] [%] | GI50 [13] [nM]
COCCOc1cc2ncnc(-c3c[nH]c4cc(F)c(Cl)cc34)c2cc1OCCOC | 472 |  |  |  |  |  |  |  |  |  |  |  | 
COc1cc2ncnc(-c3c[nH]c4cc(F)c(C)cc34)c2cc1OC | 533 |  |  |  |  |  |  |  |  |  |  |  | 
COc1cc2ncnc(-c3c[nH]c4cc(F)c(Cl)cc34)c2cc1OC | 209 | 325 | 1750 | 492 | 848 | 204 | 424 | 410 | 766 | 222 | 711 | 3 | 255
COc1cc2ncnc(-c3c[nH]c4cc(F)c(Cl)cc34)c2cc1OCCCN1CCOCC1 | 333 | 97.6 | 504 | 2900 | 3700 | 49.3 | 108 | 89.7 | 490 | 215 | 592 | 19 | 38
COc1cc2ncnc(-c3c[nH]c4ccc(Br)cc34)c2cc1OC | 131 |  |  |  |  |  |  |  |  |  |  |  | 
